Assay results as given in ChEMBL document CHEMBL1151735, “Further studies with the 2-amino-1,3-thiazol-4(5H)-one class of 11beta-hydroxysteroid dehydrogenase type 1 inhibitors: reducing pregnane X receptor activity and exploring activity in a monkey pharmacodynamic model” (J Med Chem, 2008).
Calls of active or inactive are those of the source. The rule behind the calls is not given here.

Tests used:
[1] = biological target: T1, 11-beta-hydroxysteroid dehydrogenase 1 (Homo sapiens, UniProt P28845); experiment: Inhibition of human recombinant 11beta-HSD1 expressed in Escherichia coli using [3H]cortisone by scintillation proximity assay
[2] = biological target: T1, 11-beta-hydroxysteroid dehydrogenase 1; experiment: Inhibition of human 11beta-HSD1 expressed in CHO cells assessed as conversion of cortisone to cortisol by ELISA; type: cell-based
[3] = biological target: T2, PXR (nuclear receptor subfamily 1 group I member 2) (Homo sapiens, UniProt O75469); experiment: Transactivation of human PXR transfected in HEK cells at 2 uM by luciferase reporter gene assay relative to 12.5 uM rifampin; type: cell-based; conditions: HEK293 cells transfected with human PXR, read-out: Activity
T2 sequence (O75469 whole entry): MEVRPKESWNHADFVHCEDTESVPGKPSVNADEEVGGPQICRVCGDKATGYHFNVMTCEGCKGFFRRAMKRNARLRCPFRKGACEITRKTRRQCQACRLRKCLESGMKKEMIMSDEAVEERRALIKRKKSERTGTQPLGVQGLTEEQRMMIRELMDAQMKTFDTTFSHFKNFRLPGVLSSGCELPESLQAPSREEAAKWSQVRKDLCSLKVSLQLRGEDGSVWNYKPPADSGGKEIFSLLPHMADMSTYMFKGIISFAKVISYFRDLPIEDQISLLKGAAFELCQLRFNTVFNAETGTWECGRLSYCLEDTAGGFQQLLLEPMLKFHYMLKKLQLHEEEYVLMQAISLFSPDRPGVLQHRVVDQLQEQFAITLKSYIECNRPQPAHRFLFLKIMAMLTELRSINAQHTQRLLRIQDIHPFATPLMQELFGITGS
Procedure, shortened: (§1)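 HEK cells transfected with human PXR fused to a firefly luciferase reporter. Luciferase activity is expressed as percent of the 12.5 µM rifampin response. Run in triplicate; SEM reported.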

[4] = biological target: T3, Nuclear receptor subfamily 1 group I member 2 (Homo sapiens, UniProt O75469); experiment: Transactivation of human PXR transfected in HEK cells at 20 uM by luciferase reporter gene assay relative to 12.5 uM rifampin; type: cell-based; conditions: hek293, 20 µM; procedure, shortened: as §1
T3 sequence (O75469 whole entry): T2 sequence (O75469 whole entry)

Hepatocyte [5] = experiment: Induction of CYP3A4 in cryopreserved human hepatocytes from male DJV donars with no adverse medical history or substance or alcohol abuse assessed as mRNA expression at 20 uM relative to 20 uM rifampin; type: functional
Hepatocyte [6] = experiment: Induction of CYP3A4 in cryopreserved human hepatocytes from female NPV donars with history of tobacco and substance usage assessed as mRNA expression at 20 uM relative to 20 uM rifampin; type: functional
Cytochrome P450 3A4 [7] = biological target: T4, Cytochrome P450 3A4 (Homo sapiens, UniProt P08684); experiment: Induction of CYP3A4 activity in cryopreserved human hepatocytes from male DJV donars with no adverse medical history or substance or alcohol abuse at 20 uM relative to 20 uM rifampin
Cytochrome P450 3A4 [8] = biological target: T4, Cytochrome P450 3A4; experiment: Induction of CYP3A4 activity in cryopreserved human hepatocytes from female NPV donars with history of tobacco and substance usage at 20 uM relative to 20 uM rifampin
[9] = biological target: T5, 11-beta-hydroxysteroid dehydrogenase 1 (Mus musculus, UniProt P50172); experiment: Inhibition of mouse recombinant 11beta-HSD1 expressed in Escherichia coli using [3H]cortisone by scintillation proximity assay
Procedure, shortened: (§2)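 Purified enzyme expressed in E. coli, dog at 20 nM final and mouse at 5 nM. [3H]cortisone 100 nM, NADPH 200 µM, in 50 mM Tris-HCl, 1 mM EDTA, pH 7.2. 1 h at room temperature, then stopped with 18β-glycyrrhetinic acid. Anticortisol antibody and antimouse SPA beads added for 30 min; read by scintillation counting. Ki derived.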

[10] = biological target: T6, 11-beta-hydroxysteroid dehydrogenase 1 (Rattus norvegicus, UniProt P16232); experiment: Inhibition of rat recombinant 11beta-HSD1 expressed in Escherichia coli using [3H]cortisone by scintillation proximity assay
[11] = biological target: T7, 11-beta-hydroxysteroid dehydrogenase type 1 (Canis lupus familiaris, UniProt Q5XX84); experiment: Inhibition of dog recombinant 11beta-HSD1 expressed in Escherichia coli using [3H]cortisone by scintillation proximity assay; procedure, shortened: as §2
[12] = Inhibition of monkey recombinant 11beta-HSD1 expressed in Escherichia coli using [3H]cortisone by scintillation proximity assay; set-up: species or system Macaca mulatta
[13] = biological target: T5, 11-beta-hydroxysteroid dehydrogenase 1; experiment: Inhibition of mouse 11beta-HSD1 expressed in CHO cells assessed as conversion of cortisone to cortisol by ELISA; type: cell-based
Procedure, shortened: (§3)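 CHO cells stably overexpressing the species 11β-HSD1, 30000 per well, seeded 1 day before. Rinsed in HEPES glucose buffer pH 7.4 with 0.1% DMSO. Compound 0.1 nM–10 µM final, 60 min at 37 °C. Cortisone then added (100 nM final) at 37 °C: mouse 45 min, dog 1.5 h, rat and monkey 2 h. Cortisol measured by ELISA.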

[14] = biological target: T6, 11-beta-hydroxysteroid dehydrogenase 1; experiment: Inhibition of rat 11beta-HSD1 expressed in CHO cells assessed as conversion of cortisone to cortisol by ELISA; type: cell-based; procedure, shortened: as §3
[15] = biological target: T7, 11-beta-hydroxysteroid dehydrogenase type 1; experiment: Inhibition of dog 11beta-HSD1 expressed in CHO cells assessed as conversion of cortisone to cortisol by ELISA; type: cell-based; procedure, shortened: as §3
[16] = Inhibition of monkey 11beta-HSD1 expressed in CHO cells assessed as conversion of cortisone to cortisol by ELISA; type: cell-based, Macaca mulatta; procedure, shortened: as §3
[17] = Clearance in mouse at 2 mg/kg, iv and 10 mg/kg, po; type: ADME, organism-based; conditions: in vivo
[18] = Volume of distribution at steady state in mouse at 2 mg/kg, iv and 10 mg/kg, po; type: ADME, organism-based; conditions: in vivo, read-out: Vdss
[19] = Half life in mouse at 2 mg/kg, iv; type: ADME, organism-based; set-up: dose 2 mg/kg, route intravenous; conditions: in vivo
[20] = AUC (0 to infinity) in mouse at 10 mg/kg, po; type: ADME, organism-based; set-up: dose 10 mg/kg, route oral, time infinity; conditions: plasma
[21] = Oral bioavailability in mouse at 10 mg/kg; type: ADME, organism-based; conditions: in vivo
[22] = Clearance in rat at 2 mg/kg, iv and 5 mg/kg, po; type: ADME, organism-based; conditions: in vivo
[23] = Volume of distribution at steady state in rat at 2 mg/kg, iv and 5 mg/kg, po; type: ADME, organism-based; conditions: in vivo, read-out: Vdss
[24] = Half life in rat at 2 mg/kg, iv; type: ADME, organism-based; set-up: dose 2 mg/kg, route intravenous; conditions: in vivo
[25] = AUC (0 to infinity) in rat at 5 mg/kg, po; type: ADME, organism-based; set-up: time infinity, dose 5 mg/kg, route oral; conditions: plasma
[26] = Oral bioavailability in rat at 5 mg/kg; type: ADME, organism-based; conditions: in vivo
[27] = Clearance in dog at 2 mg/kg, iv and 5 mg/kg, po; type: ADME, organism-based, Canis lupus familiaris; conditions: in vivo
Procedure, shortened: (§4)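 Dog PK: intravenous 2 mg kg^-1 in 10% dimethylacetamide, 23% water, 67% PEG 400; oral 5 mg kg^-1 in 1% Tween 80, 47.5% OraPlus, 51.5% water.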

[28] = Volume of distribution at steady state in dog at 2 mg/kg, iv and 5 mg/kg, po; type: ADME, organism-based, Canis lupus familiaris; conditions: in vivo, read-out: Vdss; procedure, shortened: as §4
[29] = Half life in dog at 2 mg/kg, iv; type: ADME, organism-based, Canis lupus familiaris; set-up: dose 2 mg/kg, route intravenous; conditions: in vivo; procedure, shortened: as §4
[30] = AUC (0 to infinity) in dog at 5 mg/kg, po; type: ADME, organism-based, Canis lupus familiaris; set-up: time infinity, dose 5 mg/kg, route oral; conditions: plasma
[31] = Oral bioavailability in dog at 5 mg/kg; type: ADME, organism-based, Canis lupus familiaris; conditions: in vivo
[32] = Clearance in monkey at 2 mg/kg, iv and 10 mg/kg, po; type: ADME, organism-based, Macaca mulatta; conditions: rhesus monkey, in vivo
[33] = Volume of distribution at steady state in monkey at 2 mg/kg, iv and 10 mg/kg, po; type: ADME, organism-based, Macaca mulatta; conditions: rhesus monkey, in vivo, read-out: Vdss
[34] = Half life in monkey at 2 mg/kg, iv; type: ADME, organism-based, Macaca mulatta; set-up: dose 2 mg/kg, route intravenous; conditions: rhesus monkey, in vivo
[35] = AUC (0 to infinity) in monkey at 10 mg/kg, po; type: ADME, organism-based, Macaca mulatta; set-up: time infinity, dose 10 mg/kg, route oral; conditions: rhesus monkey, plasma
[36] = Oral bioavailability in monkey at 10 mg/kg; type: ADME, organism-based, Macaca mulatta; conditions: rhesus monkey, in vivo
[37] = Fraction unbound in cynomolgus monkey plasma protein; type: ADME, cell-free, Macaca fascicularis
Cynomolgus monkey [38] = experiment: Plasma concentration in cynomolgus monkey at 3 mg/kg, po; type: ADME, organism-based, Macaca fascicularis; set-up: dose 3 mg/kg, route oral; conditions: in vivo
Procedure, shortened: (§5)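 Male cynomolgus monkeys, at least four per group, given a single nasal-gastric dose in 1% Tween 80, 47.5% Ora-Plus, 51.5% water. Plasma collected 2 h post-dose and snap-frozen.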

Cynomolgus monkey [39] = experiment: Plasma concentration in cynomolgus monkey at 30 mg/kg, po; type: ADME, organism-based, Macaca fascicularis; set-up: dose 30 mg/kg, route oral; conditions: in vivo; procedure, shortened: as §5
Cynomolgus monkey [40] = experiment: Inhibition of 11beta-HSD1 in mesenteric fat of cynomolgus monkey assessed as conversion of [3H]cortisone to [3H]cortisol at 3 mg/kg, po after 2 hrs; type: functional, organism-based; set-up: dose 3 mg/kg; conditions: Macaca fascicularis
Procedure, shortened: (§6)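 Male cynomolgus monkeys, at least four per group, given a single nasal-gastric dose in 1% Tween 80/47.5% Ora-Plus/51.5% water. Plasma and mesenteric fat taken 2 h post-dose and snap-frozen. About 50 mg fat pieces, in triplicate, incubated 1 h at 37 °C in KRP buffer pH 7.4 containing 3H-cortisone. 3H-cortisol in the medium quantified by SPA with anti-cortisol antibody beads.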

Cynomolgus monkey [41] = experiment: Inhibition of 11beta-HSD1 in mesenteric fat of cynomolgus monkey assessed as conversion of [3H]cortisone to [3H]cortisol at 30 mg/kg, po after 2 hrs; type: functional, organism-based; set-up: dose 30 mg/kg; conditions: Macaca fascicularis; procedure, shortened: as §6

T1 sequence (P28845 whole entry): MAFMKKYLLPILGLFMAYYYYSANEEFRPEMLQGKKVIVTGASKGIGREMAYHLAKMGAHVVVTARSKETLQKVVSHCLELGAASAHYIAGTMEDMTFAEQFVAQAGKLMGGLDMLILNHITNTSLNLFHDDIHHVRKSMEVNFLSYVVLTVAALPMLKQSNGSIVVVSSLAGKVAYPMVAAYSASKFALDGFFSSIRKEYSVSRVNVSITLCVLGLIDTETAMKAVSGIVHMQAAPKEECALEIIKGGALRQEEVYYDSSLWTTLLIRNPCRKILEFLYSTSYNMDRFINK
T5 sequence (P50172 whole entry): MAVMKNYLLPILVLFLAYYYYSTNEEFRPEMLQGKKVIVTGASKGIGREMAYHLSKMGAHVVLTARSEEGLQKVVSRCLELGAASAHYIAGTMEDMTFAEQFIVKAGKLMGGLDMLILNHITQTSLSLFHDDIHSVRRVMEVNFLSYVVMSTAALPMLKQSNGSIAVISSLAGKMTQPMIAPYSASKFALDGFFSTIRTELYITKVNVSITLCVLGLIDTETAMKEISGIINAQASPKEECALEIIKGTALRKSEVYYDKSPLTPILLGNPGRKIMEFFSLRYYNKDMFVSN
T7 sequence (Q5XX84 whole entry): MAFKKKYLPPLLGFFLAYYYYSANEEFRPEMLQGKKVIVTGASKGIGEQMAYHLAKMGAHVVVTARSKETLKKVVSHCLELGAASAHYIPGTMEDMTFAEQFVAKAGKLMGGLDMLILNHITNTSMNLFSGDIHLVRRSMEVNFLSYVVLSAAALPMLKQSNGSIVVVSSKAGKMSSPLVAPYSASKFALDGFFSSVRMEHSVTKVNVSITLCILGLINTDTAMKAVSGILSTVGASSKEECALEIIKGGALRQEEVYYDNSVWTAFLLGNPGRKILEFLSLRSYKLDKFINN
T4 sequence (P08684 whole entry): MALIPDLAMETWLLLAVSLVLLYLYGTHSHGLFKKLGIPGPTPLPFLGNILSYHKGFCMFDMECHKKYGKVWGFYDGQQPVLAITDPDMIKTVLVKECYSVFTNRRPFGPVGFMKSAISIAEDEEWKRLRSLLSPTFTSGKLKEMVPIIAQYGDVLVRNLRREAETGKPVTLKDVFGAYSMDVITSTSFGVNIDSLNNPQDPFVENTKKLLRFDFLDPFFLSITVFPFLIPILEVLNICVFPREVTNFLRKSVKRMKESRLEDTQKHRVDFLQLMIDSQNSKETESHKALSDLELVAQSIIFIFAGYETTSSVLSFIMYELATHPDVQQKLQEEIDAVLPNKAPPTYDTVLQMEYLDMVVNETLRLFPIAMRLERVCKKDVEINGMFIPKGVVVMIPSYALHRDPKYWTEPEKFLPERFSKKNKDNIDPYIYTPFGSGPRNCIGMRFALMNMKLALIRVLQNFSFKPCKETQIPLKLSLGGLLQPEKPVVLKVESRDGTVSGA
T6 sequence (P16232 whole entry): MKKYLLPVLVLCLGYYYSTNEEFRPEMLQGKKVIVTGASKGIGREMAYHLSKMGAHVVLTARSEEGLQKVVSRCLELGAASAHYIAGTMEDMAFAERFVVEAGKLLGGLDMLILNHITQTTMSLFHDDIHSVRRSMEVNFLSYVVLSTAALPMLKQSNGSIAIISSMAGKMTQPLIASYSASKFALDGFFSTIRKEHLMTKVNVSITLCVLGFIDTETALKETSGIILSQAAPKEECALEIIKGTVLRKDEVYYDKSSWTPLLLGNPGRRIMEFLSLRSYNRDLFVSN

C[C@H](NC1=NC(=O)[C@@](C)(C(C)(C)O)S1)c1ccc(F)cc1
Ki [1]: 210 nM | IC50 [2]: 300 nM

C[C@H](NC1=NC(=O)C(C)(c2ccc(C3(C(N)=O)CC3)cc2)S1)c1ccc(F)cc1 (some centres not stated)
activity at 2 µM [3]: 6.7% | Activity [4]: 97%

C[C@H](NC1=NC(=O)C(C)(C(C)(C)O)S1)c1ccccc1 (some centres not stated)
Activity [4]: 68%

C[C@H](NC1=NC(=O)C(C)(c2ccc(F)cc2)S1)c1ccc(F)cc1 (some centres not stated)
activity at 2 µM [3]: 64% | Activity [4]: 65%

C[C@H](NC1=NC(=O)[C@](C)(C(C)(C)O)S1)c1ccc(F)cc1
Ki [1]: 35 nM | IC50 [2]: 34 nM | Activity [4]: 6% | Activity (Hepatocyte [5]): 45% | Activity (Hepatocyte [6]): 13% | Activity (Cytochrome P450 3A4 [7]): 17% | Activity (Cytochrome P450 3A4 [8]): 10% | Ki [9]: 100 nM | Ki [10]: 300 nM | Ki [11]: 12 nM | Ki [12]: 48 nM | IC50 [13]: 140 nM | IC50 [14]: 340 nM | IC50 [15]: 45 nM | IC50 [16]: 42 nM | clearance [17]: 26.7 mL/min/kg | Vd [18]: 1.4 L/kg | half-life [19]: 3.3 h | AUC(0-inf) [20]: 6500 ng·h/mL | bioavailability [21]: 100% | clearance [22]: 5.17 mL/min/kg | Vd [23]: 2.5 L/kg | half-life [24]: 5.6 h | AUC(0-inf) [25]: 9200 ng·h/mL | bioavailability [26]: 56% | clearance [27]: 1.42 mL/min/kg | Vd [28]: 0.88 L/kg | half-life [29]: 7.3 h | AUC(0-inf) [30]: 54000 ng·h/mL | bioavailability [31]: 91% | clearance [32]: 20 mL/min/kg | Vd [33]: 1.9 L/kg | half-life [34]: 2.2 h | AUC(0-inf) [35]: 5700 ng·h/mL | bioavailability [36]: 65% | fraction unbound [37]: 0.108 | concentration (Cynomolgus monkey [38]): 4.9 µM | concentration (Cynomolgus monkey [39]): 26 µM | Activity (Cynomolgus monkey [40]): Active | Activity (Cynomolgus monkey [41]): Active
